Measured values from different studies.
Protocols differ between the studies behind these lines.
Effect on: metabolic stability

For `NC[C@@H]1O[C@H](O[C@H]2[C@@H](O)[C@H](O[C@@H]3[C@@H](O)[C@H](N)C[C@H](N)[C@H]3O[C@H]3O[C@H](CO)[C@@H](O)[C@H](O)[C@H]3N)O[C@@H]2CO)[C@H](N)[C@@H](O)[C@@H]1O`, the half-life was 143 min (mouse, liver microsomes; 25 µM, pH 7.4).
With `O=C(Cc1ccc2ccccc2c1)Nc1cc(C2CCC2)[nH]n1` the half-life was 28.1 min (mouse, liver S9).
`Cc1noc(C)c1-c1ccc2nc(C(=O)NC3CCN(C)CC3)nc(NCc3cccc(Cl)c3)c2c1` has a half-life of 28 min (mouse, liver microsomes).
For `COC(=O)c1csc(C(=O)c2c[nH]c3ccccc23)n1`, the half-life was 11 min (mouse, liver microsomes).
For `CCOC(=O)C1=C(C)N/C(=C/c2cc(C)n(-c3ccc(F)cc3F)c2C)C1=O`, the half-life was 23 min (mouse, liver microsomes; 1 µM).
With `O=S(=O)(Nc1cccc(-c2nnn[nH]2)c1)c1ccc(C(F)(F)F)c(F)c1` the half-life was 174 min (mouse, liver microsomes).
`CCOC(=O)NS(=O)(=O)c1sc(CC(C)C)cc1-c1ccc2c(c1)CN(C(=O)OCC)C2` gave a half-life of 2.1 min (mouse, liver microsomes; 1 µM, pH 7.4).
The half-life of `CC(C)(C)C[C@@H]1N[C@@H](C(=O)N[C@H]2C[C@](C)(O)C2)[C@H](c2cccc(Cl)c2F)[C@]12C(=O)Nc1cc(Cl)ccc12` is reported as greater than 60 min (mouse, liver microsomes).
`O=C(OC(C(F)(F)F)C(F)(F)F)N1Cc2ccc(OCCN3CCOCC3)cc2C1` gave a half-life of 7 min (mouse, liver microsomes).
With `Cc1ccc(-c2cnc(N3CCC(C(N)=O)CC3)s2)cc1` the half-life was less than 10 min (mouse, liver microsomes; 1 µM).
For `CCOC(=O)C1=C(C)N/C(=C/c2cc(C)n(-c3ccc(N(C)C)cc3)c2C)C1=O`, the half-life was 31 min (mouse, liver microsomes; 1 µM).
The half-life of `COc1ccc(NC(=O)[C@H]2c3ccccc3C(=O)N(CC(C)C)[C@@H]2c2cccs2)cc1Cl` (racemic) is reported as less than 30 min (female CD-1 mouse, liver microsomes; 80 nM, pH 7.4).
`O=C(O)C1CCN(c2ncc(-c3ccc4c(c3)OCCCO4)s2)CC1` gave a half-life of greater than 30 min (mouse, liver microsomes; 1 µM).
The half-life of `N=c1c2c(-c3ccccc3)c(-c3ccccc3)n(CCc3ccccc3)c2ncn1[C@H]1CC[C@H](O)CC1` is reported as greater than 120 min (male CD-1 mouse, liver microsomes; 1 µM, pH 7.4).
For `CCCN(C)Cc1cc(-c2[nH]c3cccc(F)c3c(=O)c2C)ccc1Cc1ccc(OC(F)(F)F)cc1`, the half-life was 3.47 min (mouse, liver microsomes).
The half-life of `O=C(Nc1ccccc1)C1CCN(c2ncc(-c3ccc4c(c3)OCCCO4)s2)CC1` is reported as less than 10 min (mouse, liver microsomes; 1 µM).
The half-life of `CN1CCN(Cc2cc(CNC3(c4ccccc4F)CCCC3)ccc2O)CC1` is reported as 12 min (mouse, liver microsomes; 4.6 µM, pH 7.5).
`CC[C@@H]1C=CC(=O)O[C@@H]1C[C@@H](O)[C@H](C)[C@H](O)[C@@H](C)Cc1ccc(F)cc1` has a half-life of 3 min (mouse, liver microsomes).
`C=CC(=O)Nc1ccc(N2CCC[C@@H](Nc3ncc(Cl)c(-c4c[nH]c5ccccc45)n3)C2)cc1` has a half-life of 7.2 min (mouse, liver microsomes).
For `CCOC(=O)C1=C(C)N/C(=C/c2cc(C)n(-c3cccnc3)c2C)C1=O`, the half-life was 21 min (mouse, liver microsomes; 1 µM).
With `O=C(N[C@H](Cc1c[nH]c2ccccc12)C(=O)Nc1ccncc1)c1ccc(-c2ccc(F)c(F)c2)cc1F` the half-life was 39 min (mouse, liver microsomes).
For `CCCCOC(=O)NS(=O)(=O)c1sc(CC(C)C)cc1-c1ccc(OC(F)(F)F)c(Cn2ccnc2)c1`, the half-life was 103 min (mouse, liver microsomes; 1 µM, pH 7.4).
`COc1cc2c(cc(C#N)n2Cc2cn[nH]c2)c(C)c1CN1CCC(Nc2ncnc3sc(CC(F)(F)F)cc23)CC1` gave a half-life of greater than 30 min (CD-1 mouse, liver microsomes; 1 µM, pH 7.4).
With `O=C1CCN(C(=O)Nc2ccc(F)c(Cl)c2)[C@H]2CCCC[C@@H]12` (relative stereo) the half-life was greater than 32 min (mouse, liver microsomes).
With `O=C(O)CN(CCCc1ccccc1)CC(=O)N[C@H](CO)Cc1c[nH]cn1` the half-life was greater than 40 min (male mouse, liver microsomes; 1 µM, pH 7.4).
The half-life of `C=CC(=O)Nc1ccc(N2CCC[C@@H](Nc3ncc(Cl)c(-c4c[nH]c5ccccc45)n3)C2)c(F)c1` is reported as 7.6 min (mouse, liver microsomes).
For `Cc1noc([C@H](Cc2c[nH]cn2)NC(=O)CN(CCCc2ccccc2)CC(=O)O)n1`, the half-life was greater than 40 min (male mouse, liver microsomes; 1 µM, pH 7.4).
`O=S(=O)(Nc1cccc(-c2nnn[nH]2)c1)c1cc(C(F)(F)F)ccc1C(F)(F)F` has a half-life of 35 min (mouse, liver microsomes).
With `Cc1c(CN2CCC(Nc3ncnc4sc(CC(F)(F)F)cc34)CC2)c(O)cc2[nH]c(C#N)cc12` the half-life was greater than 30 min (CD-1 mouse, liver microsomes; 1 µM, pH 7.4).
For `CO[C@@H](C[C@H]1C(C)=CC[C@@H]2[C@]3(C)C[C@H](O[C@@H]4O[C@@H](C)[C@H](OC(=O)c5cccc(O)c5)[C@@H](O[C@@H]5O[C@H](CO)[C@@H](O)[C@H](O)[C@H]5NC(C)=O)[C@H]4O)[C@@H](O)C(C)(C)[C@H]3CC[C@]21C)[C@H](N)C(=O)O.O=C(O)C(F)(F)F`, the half-life was 296 min (mouse, hepatocytes; 1 µM).
With `COC(=O)CN(CCCc1ccccc1)CC(=O)N[C@@H](Cc1c[nH]cn1)c1nc(C)no1` the half-life was 19 min (male mouse, liver microsomes; 1 µM, pH 7.4).
With `O=S(=O)(Nc1cccc(-c2nnn[nH]2)c1)c1cc(C(F)(F)F)cc(C(F)(F)F)c1` the half-life was 535 min (mouse, liver microsomes).
`CCS(=O)(=O)Nc1cccc(-c2cn(C)c(=O)c3ccccc23)c1` gave a half-life of 11 min (mouse, liver microsomes).
`CCOC(=O)C1=C(C)N/C(=C/c2cc(C)n(Cc3ccc(C(F)(F)F)cc3)c2C)C1=O` has a half-life of 17 min (mouse, liver microsomes; 1 µM).
For `CC[C@@H]1C=CC(=O)O[C@@H]1C[C@@H](O)[C@H](C)[C@H](OC)[C@@H](C)Cc1ccccc1`, the half-life was 4.4 min (mouse, liver microsomes).
`CCN(CC)CCNC(=O)c1c(C)[nH]c(/C=C2\C(=O)Nc3ccc(F)cc32)c1C` has a half-life of 12.8 min (mouse, liver microsomes; 1 µM, pH 7.4).
The half-life of `CNC(=O)c1ccccc1Nc1cc(Nc2cc(C)c(C3CCN(CCCCCCNC(=O)COc4cccc5c4C(=O)N(C4CCC(=O)NC4=O)C5=O)CC3)cc2OC(C)C)ncc1C(F)(F)F` (stereo not shown) is reported as 27 min (mouse, liver microsomes).
With `CN1CCC(Cc2cccc(CNC3(c4ccc(F)cc4)CCCC3)c2)CC1(C)C` (racemic) the half-life was roughly 60 min (mouse, liver microsomes; 4.6 µM, pH 7.5).
With `N=c1c2c(-c3ccccc3)c(-c3ccccc3)n(Cc3ccccc3)c2ncn1C1CCOCC1` the half-life was 30 min (male CD-1 mouse, liver microsomes; 1 µM, pH 7.4).
`NC1(c2ccc(-c3nc4ccn5c(=O)[nH]nc5c4cc3-c3ccccc3)cc2)CCC1` has a half-life of 85.8 min (CD-1 mouse, liver microsomes; 1 µM, pH 7.4).
`CCCCOC(=O)NS(=O)(=O)c1sc(CC(C)C)cc1-c1ccc2c(c1)CN(C(C)=O)C2` has a half-life of 1.8 min (mouse, liver microsomes; 1 µM, pH 7.4).
`O=C(Nc1cncc(-c2nc3ccccc3o2)c1)c1ccc(N2CCNCC2)c([N+](=O)[O-])c1` has a half-life of greater than 110 min (CD-1 mouse, liver microsomes; 1 µM, pH 7.4).
`C=CC(=O)Nc1cccc(-n2nc3c(=O)[nH]nc(N)c3c2-c2oc3ccc(C)cc3c2C)c1` has a half-life of 134 min (nude mouse, blood; 1 µM, whole blood).
The half-life of `O=S(=O)(Nc1cccc(-c2nnn[nH]2)c1)c1ccc(Cl)c(Cl)c1Cl` is reported as 192 min (mouse, liver microsomes).
The half-life of `O=c1ccc2ccc(O)cc2o1` is reported as 4.71 min (mouse, liver S9; 2 µM, pH 7.4).
For `CC[C@@H]1C=CC(=O)O[C@@H]1C[C@@H](OC)[C@H](C)[C@H](OC)[C@@H](C)Cc1ccc(F)cc1`, the half-life was less than 2.3 min (mouse, liver microsomes).
With `O=S(=O)(Nc1cccc(-c2nnn[nH]2)c1)c1ccc(F)c(F)c1` the half-life was 346 min (mouse, liver microsomes).
`CCOC(=O)C1=C(C)N/C(=C/c2cc(C)n(-c3ccncc3)c2C)C1=O` has a half-life of 29 min (mouse, liver microsomes; 1 µM).
For `Fc1ccc([C@@H]2CCNC[C@H]2COc2ccc3c(c2)OCO3)cc1`, the half-life was 24 min (CD-1 mouse, liver microsomes; 1 µM, pH 7.4).
With `CC1=C(C(N)=O)C(=O)/C(=C\c2cc(C)n(-c3ccccc3C(F)(F)F)c2C)N1` the half-life was 19 min (mouse, liver microsomes; 1 µM).
For `N=C(N)NCc1ccc(NC(=O)C23CCC(C(=O)Nc4ccc(C5=CCN(C(=N)N)CC5)cc4)(CC2)CC3)cc1`, the half-life was greater than 60 min (CD-1 mouse, liver microsomes; 1 µM).
With `CCOC(=O)C1=C(C)N/C(=C/c2cc(C)n(-c3ccc(CN4CCOCC4)cc3)c2C)C1=O` the half-life was 31 min (mouse, liver microsomes; 1 µM).
With `O=C(CC1Cc2ccccc2C1)N[C@H](CN1CCCC1)[C@H](O)c1ccc2c(c1)OCCO2` the half-life was 2.5 min (mouse, liver microsomes).
For `CCOC(=O)C1=C(C)N/C(=C/c2ccn(-c3ccc(C(F)(F)F)cc3)c2)C1=O`, the half-life was 12 min (mouse, liver microsomes; 1 µM).
`CCOC(=O)NS(=O)(=O)c1sc(CC(C)C)cc1-c1ccc2c(c1)CN(C)C(=O)C2` has a half-life of 23 min (mouse, liver microsomes; 1 µM, pH 7.4).
